In one assay the test system is Vero. As to the kind of experiment: Cytotoxicity against african green monkey Vero cells expressing GFP after 4 days by fluorescence assay. The class given is cell-based. The conditions noted are these: Chlorocebus sabaeus, 96 h. An outline of the steps:
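Vero (African green monkey kidney) cells stably transfected with pEGFP-N1, kept in MEM with 10% heat-inactivated FBS, 2 mM L-glutamine, 1 mM pyruvate, geneticin. Cells seeded at 3.3 × 10⁴ cells/mL onto compounds diluted in 0.5% DMSO, 4 days at 37 °C, 5% CO₂. Bottom-read fluorescence (ex 485/em 535 nm), day-0 background subtracted. IC50 by curve fit from 6 two-fold dilutions.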

The next assay relates to NCI-H187. As to the kind of experiment: Cytotoxicity against human NCI-H187 cells after 5 days by resazurin microplate assay. Format: functional, cell-based. The conditions noted are these: NCI-H187, 120 h. An outline of the steps:
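Log-phase NCI-H187 cells diluted to 9×10^4 cells/mL and seeded onto compounds in 0.5% DMSO. After 5 days at 37 °C, 5% CO₂, resazurin added for 4 h. Fluorescence read at ex 530/em 590 nm. IC50 fitted from 6 two-fold serial dilutions. Doxorubicin and 0.5% DMSO controls. Mean of three replicates ± SD.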

The next assay has as its system KB. Kind of assay: Cytotoxicity against human KB cells after 3 days by resazurin microplate assay. The class given is functional, cell-based. Put shortly:
(§1)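 Log-phase cells seeded at 7×10^4 cells/mL (KB) or 9×10^4 cells/mL (MCF-7) onto compounds in 0.5% DMSO. Incubated 3 days at 37 °C, 5% CO₂, then resazurin added for 4 h. Fluorescence read at ex 530/em 590 nm. IC50 by curve fit from 6 two-fold serial dilutions. Doxorubicin positive, 0.5% DMSO negative control. Mean of three replicates ± SD.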
On the technique in general: The colour change of resazurin is a common sign of viable cells or microbes.

The subject of the next assay is MCF7. Kind of assay: Cytotoxicity against human MCF7 cells after 3 days by resazurin microplate assay. The class given is functional, cell-based. An outline of the steps:
as §1

The target in assay [1] is DNA topoisomerase 2-alpha (Homo sapiens) (UniProt P11388). Kind of assay: Inhibition of human topoisomerase 2alpha-mediated decatenation of kinetoplast DNA at 10 uM after 1 hr using ethidium bromide by agarose gel electrophoresis analysis relative to doxorubicin. An outline of the steps: (§2)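 Doxorubicin as positive control. Stopped with Sarkosyl loading dye. Run on 1% agarose in 0.5x TBE with ethidium bromide at 50 V, imaged under UV. Decatenated and linearized kDNA used as markers.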

For assay [2] the target is unchanged. Kind of assay: Inhibition of human topoisomerase 2alpha-mediated decatenation of kinetoplast DNA at 20 uM after 1 hr using ethidium bromide by agarose gel electrophoresis analysis. An outline of the steps:
as §2

Assay [3] shares this target. As to the kind of experiment: Inhibition of human topoisomerase 2alpha-mediated decatenation of kinetoplast DNA at 50 uM after 1 hr using ethidium bromide by agarose gel electrophoresis analysis. An outline of the steps:
as §2

Setting [4] is: Homo sapiens, KB, 72 h, read-out: IC50.
Setting [5] is: Homo sapiens, MCF7, 72 h, read-out: IC50.

The source made the active and inactive calls. The rule behind the calls is not given here.

DNA topoisomerase 2-alpha (Homo sapiens), sequence (P11388 whole entry): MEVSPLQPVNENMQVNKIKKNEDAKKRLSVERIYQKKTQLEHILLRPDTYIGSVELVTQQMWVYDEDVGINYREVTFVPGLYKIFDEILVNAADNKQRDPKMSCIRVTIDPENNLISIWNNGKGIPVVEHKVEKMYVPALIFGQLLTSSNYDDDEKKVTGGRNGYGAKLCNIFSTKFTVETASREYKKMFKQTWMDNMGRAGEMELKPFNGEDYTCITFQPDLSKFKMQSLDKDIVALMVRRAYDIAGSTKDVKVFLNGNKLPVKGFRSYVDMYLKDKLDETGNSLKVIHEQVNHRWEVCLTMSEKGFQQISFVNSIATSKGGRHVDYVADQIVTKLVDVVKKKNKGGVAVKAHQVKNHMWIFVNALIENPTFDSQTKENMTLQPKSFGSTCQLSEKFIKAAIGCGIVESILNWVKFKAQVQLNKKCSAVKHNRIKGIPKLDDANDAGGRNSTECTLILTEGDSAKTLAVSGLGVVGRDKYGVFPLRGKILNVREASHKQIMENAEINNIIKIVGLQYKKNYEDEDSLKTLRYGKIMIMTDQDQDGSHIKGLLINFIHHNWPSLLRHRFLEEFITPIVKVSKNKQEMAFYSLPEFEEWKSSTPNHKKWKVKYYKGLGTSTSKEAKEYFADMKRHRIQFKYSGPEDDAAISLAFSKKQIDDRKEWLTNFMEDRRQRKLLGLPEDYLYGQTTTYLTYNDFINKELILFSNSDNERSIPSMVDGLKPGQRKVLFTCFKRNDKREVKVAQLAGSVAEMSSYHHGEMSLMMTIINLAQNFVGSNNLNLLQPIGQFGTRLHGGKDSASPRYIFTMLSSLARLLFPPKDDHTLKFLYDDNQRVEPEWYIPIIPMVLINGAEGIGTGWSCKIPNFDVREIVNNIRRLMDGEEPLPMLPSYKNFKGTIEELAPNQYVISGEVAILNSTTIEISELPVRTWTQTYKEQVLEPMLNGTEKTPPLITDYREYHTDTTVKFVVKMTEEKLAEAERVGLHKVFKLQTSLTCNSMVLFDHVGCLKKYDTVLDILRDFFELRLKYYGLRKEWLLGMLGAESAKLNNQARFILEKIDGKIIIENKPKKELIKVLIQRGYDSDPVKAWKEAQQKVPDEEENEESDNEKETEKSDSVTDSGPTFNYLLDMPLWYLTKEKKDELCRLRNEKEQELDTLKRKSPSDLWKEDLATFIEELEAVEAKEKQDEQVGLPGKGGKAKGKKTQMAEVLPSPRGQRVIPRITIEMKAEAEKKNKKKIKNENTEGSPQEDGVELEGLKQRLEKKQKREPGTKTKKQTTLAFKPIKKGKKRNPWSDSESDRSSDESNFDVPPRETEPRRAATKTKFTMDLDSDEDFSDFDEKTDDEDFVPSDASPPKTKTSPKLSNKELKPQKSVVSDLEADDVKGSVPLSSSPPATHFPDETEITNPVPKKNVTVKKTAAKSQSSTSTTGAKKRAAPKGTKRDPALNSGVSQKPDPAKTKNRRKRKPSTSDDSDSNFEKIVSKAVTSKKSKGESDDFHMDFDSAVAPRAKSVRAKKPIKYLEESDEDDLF

Usually IC50 stands for the concentration needed to halve the response being measured. In the case of `COC1=C(CC(C)(C)CNC(=O)c2ccc3ccccc3c2)C(=O)c2ccccc2C1=O`, the concentration for half-maximal inhibition (IC50) with Vero is 36 µM; with NCI-H187, 25.7 µM; with KB (setting [4]) it was 34.1 µM; in the assay on MCF7 (setting [5]), 52.5 µM.
On to `CC(C)(CNC(=O)c1ccc2ccccc2c1O)CC1=C(O)C(=O)c2ccccc2C1=O`, for which the inhibition result in assay [1] is “inactive”. Further, the half-inhibitory concentration (IC50) was 93.7 µM in the assay on Vero, 14.4 µM in the assay with NCI-H187, 26.9 µM in the assay with KB (setting [4]) and 79.5 µM in the assay with MCF7 (setting [5]). Further, the inhibition result in assay [2] and in assay [3] was “Active” each time.
As for `COc1ccc(O)c(C(=O)NCC(C)(C)CC2=C(O)C(=O)c3ccccc3C2=O)c1`, the IC50 in the assay with Vero was 31.1 µM; in the assay with NCI-H187, 15 µM; in the assay with KB (kb), “Not Active”; in the assay on MCF7 (setting [5]) it was 39.6 µM.
In the case of `COc1ccc(OC)c(C(=O)NCC(C)(C)CC2=C(O)C(=O)c3ccccc3C2=O)c1`, the 50% inhibitory concentration (IC50) is 89.1 µM in the assay with Vero, 40.9 µM in the assay on NCI-H187, 86.6 µM with KB (setting [4]) and 99.4 µM in the assay with MCF7 (setting [5]).
In the case of `COc1cc(C(=O)NCC(C)(C)CC2=C(O)C(=O)c3ccccc3C2=O)c(O)c2ccccc12`, the inhibition result in assay [1] was “inactive”. Moreover, the IC50 in the assay with Vero amounted to 15.8 µM; in the assay on NCI-H187, 26 µM; in the assay on KB (setting [4]), 8.62 µM; with MCF7 (setting [5]) it was 35.6 µM. For the same compound, the inhibition entry in assay [2] and in assay [3] was “Active” each time.
As to `CC(C)(CNC(=O)c1ccccc1)CC1=C(O)C(=O)c2ccccc2C1=O`, the IC50 turned out to be 50.5 µM with Vero, 40.1 µM with NCI-H187, 15.2 µM in the assay on KB (setting [4]) and 37.1 µM in the assay on MCF7 (setting [5]).
Take `CC(C)(CNC(=O)c1ccccc1O)CC1=C(O)C(=O)c2ccccc2C1=O`: the inhibition result in assay [1] is “inactive”. In addition, the 50% inhibitory concentration (IC50) in the assay with Vero came out at 32.1 µM; with NCI-H187, 8.83 µM; in the assay with KB (setting [4]), 44.9 µM; in the assay on MCF7 (setting [5]) it was 28.1 µM. Further, the inhibition result in assay [3] was “Active”.
On to `COc1cccc2c1C(=O)c1c(O)c3c(c(O)c1C2=O)C[C@@](O)(C(=O)CO)C[C@@H]3O[C@H]1C[C@H](N)[C@H](O)[C@H](C)O1` [DOXORUBICIN], for which the half-inhibitory concentration (IC50) in the assay with Vero is 28.8 µM; with NCI-H187 it was 0.16 µM; in the assay with KB (setting [4]) it was 0.9 µM.
Consider `COc1c(C(=O)NCC(C)(C)CC2=C(O)C(=O)c3ccccc3C2=O)ccc2ccccc12`, for which the IC50 was found to be 47.3 µM with Vero, 37 µM with NCI-H187, 66.9 µM in the assay with KB (setting [4]) and 39.8 µM in the assay on MCF7 (setting [5]).
`COC1=C(CC(C)(C)CNC(=O)c2ccc3ccccc3c2OC)C(=O)c2ccccc2C1=O`: the IC50 in the assay with Vero was 60.6 µM; with NCI-H187, 53.2 µM; with KB (setting [4]), 64.1 µM; in the assay with MCF7 (setting [5]), 95.7 µM.
For the compound `CC(C)(CNC(=O)c1ccc2ccccc2c1)CC1=C(O)C(=O)c2ccccc2C1=O`, the inhibition result in assay [1] was “inactive”. In addition, the IC50 with Vero worked out at 46.6 µM; with NCI-H187, 19.5 µM; in the assay on KB (setting [4]) it was 9 µM; with MCF7 (setting [5]), 28.2 µM. In addition, the inhibition result in assay [3] was “Active”.
Take `COC1=C(CC(C)(C)CNC(=O)c2ccccc2OC)C(=O)c2ccccc2C1=O`: the IC50 with Vero was 27.3 µM; in the assay with NCI-H187 it was 34.7 µM; in the assay on KB (setting [4]) it was 33.2 µM; in the assay with MCF7 (setting [5]), 70.7 µM.
For the compound `COC1=C(CC(C)(C)CNC(=O)c2cc(OC)ccc2OC)C(=O)c2ccccc2C1=O`, the IC50 in the assay on Vero is 36.2 µM; with NCI-H187 it was 74.3 µM; with KB (setting [4]), 34.3 µM; in the assay on MCF7 (setting [5]), 57.9 µM.
Regarding `COc1cc(C(=O)NCC(C)(C)CC2=C(O)C(=O)c3ccccc3C2=O)c(OC)c2ccccc12`, in assay [1], the inhibition result is “inactive”. The half-maximal inhibitory concentration (IC50) with Vero was 17.7 µM; with NCI-H187, 19.8 µM; in the assay with KB (setting [4]), 47 µM; with MCF7 (mcf7), “Not Active”. The inhibition result in assay [3] was “Active”.
For `COC1=C(CC(C)(C)CNC(=O)c2ccccc2)C(=O)c2ccccc2C1=O`, the 50% inhibitory concentration (IC50) in the assay on Vero stood at 12.3 µM; in the assay with NCI-H187, 19.1 µM; in the assay on KB (setting [4]) it was 117 µM; in the assay on MCF7 (setting [5]), 61.8 µM.
Take `COc1ccccc1C(=O)NCC(C)(C)CC1=C(O)C(=O)c2ccccc2C1=O`: the concentration for half-maximal inhibition (IC50) in the assay with Vero worked out at 31.2 µM; with NCI-H187, 42.9 µM; in the assay with KB (setting [4]), 26.3 µM; with MCF7 (setting [5]), 111 µM.
Consider `COC1=C(CC(C)(C)CNC(=O)c2cc(OC)c3ccccc3c2OC)C(=O)c2ccccc2C1=O`, for which the IC50 with Vero was 30.1 µM; with NCI-H187, 19.6 µM; in the assay on KB (setting [4]), 41.2 µM; in the assay with MCF7 (mcf7), “Not Active”.
